Results taken from ChEMBL document CHEMBL1129274, “Synthesis and growth inhibitory properties of glycosides of 1-O-hexadecyl-2-O-methyl-sn-glycerol, analogs of the antitumor ether lipid ET-18-OCH3 (edelfosine)” (1996).

Assays:
Format in all cases: functional
MCF7 [1] = experiment: Inhibitor activity against MCF-7/Adr (Human colon carcinoma)cell line with varying concentration of the drug for 72 hrs; settings: MCF7, 72 h, in the assay text read “Human breast carcinoma” for “Human colon carcinoma”
How it was run: (§1)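 Cells exposed 72 h to a range of drug concentrations; drug stocks prepared in ethanol. Growth read by in situ fixation and sulforhodamine B protein staining. GI50 is the concentration giving 50% growth inhibition. Each experiment's value comes from three wells on each of two separate plates (six wells); reported as mean ± SD over n experiments.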

HT-29 = experiment: Inhibitor activity against HT-29 (Human colon carcinoma)cell line with varying concentration of the drug for 72 hrs; settings: HT-29, 72 h; how it was run: as §1
A549 = experiment: Inhibitor activity against A549 (Human lung carcinoma)cell line with varying concentration of the drug for 72 hrs; settings: A549, 72 h; how it was run: as §1
P388 [2] = experiment: Inhibitor activity against P388/Adr (murine leukemia )cell line with varying concentration of the drug for 72 hrs; settings: Mus musculus, P388, 72 h; how it was run: as §1
[3] = test system: Lewis lung carcinoma cell line; experiment: Inhibitor activity against Lewis lung (murine lung carcinoma)cell line with varying concentration of the drug for 72 hrs; settings: Mus musculus; how it was run: as §1
MCF7 [4] = experiment: Inhibitor activity against MCF-7(Human breast carcinoma)cell line with varying concentration of the drug for 72 hrs; settings: MCF7, 72 h; how it was run: as §1
L1210 [5] = experiment: Inhibitor activity against L1210 (murine leukemia )cell line with varying concentration of the drug for 72 hrs; settings: Mus musculus, L1210, 72 h
How it was run: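 Murine L1210 leukemia cells grown in RPMI 1640 with 10% FBS. Exposed 72 h to a range of drug concentrations; drug stocks in ethanol. Growth read by in situ fixation and sulforhodamine B staining. GI50 is the concentration giving 50% growth inhibition. Each value comes from six wells over two plates; reported as mean ± SD.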

L1210 [6] = experiment: Inhibitor activity against L1210/vmdr (transfected with a plasmid containing mdr1) cell line with varying concentration of the drug for 72 hrs; settings: Mus musculus, L1210, 72 h
How it was run: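 L1210 leukemia transfected with human mdr1 (pHaMDR1/A), grown in RPMI 1640 with 10% FBS plus 0.06 µg/mL colchicine; colchicine removed one week before assay. Exposed 72 h to a range of drug concentrations (ethanol stocks). Sulforhodamine B staining after in situ fixation. GI50 is the concentration giving 50% growth inhibition, from six wells over two plates.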

P388 [7] = experiment: Inhibitor activity against P388 (murine leukemia )cell line with varying concentration of the drug for 72 hrs; settings: Mus musculus, P388, 72 h; how it was run: as §1

GI50 (MCF7 [1]) [µM] | GI50 (HT-29) [µM] | GI50 (A549) [µM] | GI50 (P388 [2]) [µM] | GI50 [3] [µM] | GI50 (MCF7 [4]) [µM] | GI50 (L1210 [5]) [µM] | GI50 (L1210 [6]) [µM] | GI50 (P388 [7]) [µM] | SMILES
12.8 | 7.59 | 9.9 | 10.2 | 11.1 | 6.93 | 7.02 | 7.09 | 12.7 | CCCCCCCCCCCCCCCCOC[C@H](CO[C@H]1C[C@@H](O)[C@H](O)[C@H](CO)O1)OC
24.4 | 29.6 | 19.7 |  |  | 24.4 | 18.8 | 26.9 |  | CCCCCCCCCCCCCCCCOC[C@H](CO[C@@H]1C[C@@H](O)[C@H](O)[C@H](CO)O1)OC
21.8 |  | 18.3 | 29.3 | 26 | 23.1 |  |  | 18.1 | CCCCCCCCCCCCCCCCOC[C@H](CO[C@@H]1O[C@@H](CO)[C@@H](O)[C@H](O)[C@@H]1OC)OC
18.6 | 20 | 15.6 |  |  | 18.2 | 15.5 | 16.5 |  | CCCCCCCCCCCCCCCCOC[C@H](CO[C@H]1O[C@@H](CO)[C@@H](O)[C@H](O)[C@H]1OC)OC
30.4 | 2.2 | 5.05 | 6.39 | 30.2 | 9.66 | 3.32 | 11 | 4.33 | CCCCCCCCCCCCCCCCCCOC[C@H](COP(=O)([O-])OCC[N+](C)(C)C)OC [(R)-EDELFOSINE]
23.3 | 23.2 | 18.1 |  |  | 21.7 | 16.2 | 18.9 |  | CCCCCCCCCCCCCCCCOC[C@H](CO[C@@H]1O[C@@H](CO)[C@@H](O)[C@H](O)[C@@H]1O)OC
